Experimental data taken from PubChem BioAssay.
Active and inactive are the calls of the source.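 The calls were made as follows, unless noted: active = visually confirmed hit in the image check and inhibition above 20%; inconclusive = visually confirmed hit but inhibition not above 20%; inactive = no visual hit in the image check.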

How the values were obtained:
[1] = inhibitors of TNFa-induced NFkB p65 translocation, primary screen, imaging, HUVEC, MLSMR starter and 10KST1 sets (AID 438;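 active = inhibition above 20% together with a positive visual image hit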;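 also: compound added about 3h40 before a 20 min TNFalpha stimulation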;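 as to inhibition: signal is the nuclear over cytoplasmic p65 intensity ratio per well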); conditions: HUVEC TNFa-induced p65 nuclear translocation; cell count: measured here: nuclei count (cytotoxicity indicator), at 2.08 µM; inhibition: at 2 µM, stronger effect = higher value, 0% TNFa-plus-vehicle, 100% no-TNFa wells
[2] = inhibitors of E-selectin induction by TNFa, primary screen, imaging, HUVEC, immunofluorescence, MLSMR starter and 10KST1 sets (AID 487); conditions: HUVEC TNFalpha-induced E-selectin immunofluorescence imaging, at 2 µM; inhibition: stronger effect = higher value; nuclei count: measured here: cell number, toxicity;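 as to inhibition: signal is fraction of cell area covered by stained E-selectin grains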;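 as to nuclei count: 100% = median nuclei count of all wells on the same plate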
[3] = DUSP6 inhibitors restoring Erk phosphorylation by chemical complementation, primary imaging in DUSP6-transfected HeLa (AID 609;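 active = compounds giving at least 50% inhibition in the cell-based MKP-3 phosphatase rescue imaging test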;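 as to inhibition: phospho-Erk level distribution per well compared with pooled transfected vehicle control wells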); conditions: HeLa MKP-3 transfected, phospho-Erk imaging KS statistic, at 10 µM, cells stimulated with TPA for 15 min
[4] = biological target: Dual specificity protein phosphatase 6 (Homo sapiens) (UniProt Q16828); assay: as above; conditions: HeLa MKP-3 transfected, phospho-Erk imaging KS statistic; at 10 µM; stronger effect = higher value; cells stimulated with TPA for 15 min
Sequence of Dual specificity protein phosphatase 6 (Homo sapiens) (Q16828 whole entry, looked up): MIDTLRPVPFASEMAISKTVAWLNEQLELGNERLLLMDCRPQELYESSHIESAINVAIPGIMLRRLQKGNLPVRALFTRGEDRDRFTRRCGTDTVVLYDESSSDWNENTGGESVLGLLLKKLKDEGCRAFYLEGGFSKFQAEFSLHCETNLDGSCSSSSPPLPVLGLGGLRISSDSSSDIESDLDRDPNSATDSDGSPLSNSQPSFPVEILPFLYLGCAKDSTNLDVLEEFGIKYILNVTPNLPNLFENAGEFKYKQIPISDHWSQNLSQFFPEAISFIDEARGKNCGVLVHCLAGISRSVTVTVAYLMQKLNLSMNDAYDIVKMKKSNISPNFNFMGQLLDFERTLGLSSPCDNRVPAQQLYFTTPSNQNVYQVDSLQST

[5] = biological target: Voltage-gated potassium channel subunit beta-2 (Rattus norvegicus) (UniProt P62483); assay: KvBeta enzyme negative modulators, primary screen, biochemical, NADPH fluorescence (AID 622;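 active = fluorescence slope higher than the sample average by over 3 SD, cut at about -0.22 in these data, passing the limit was not always enough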;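 also: slope of raw intensity against log time taken from 70 to 1610 s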); conditions: recombinant KvBeta, 4-cyanobenzaldehyde reduction, at 10 µM, stronger effect = higher value
Sequence of Voltage-gated potassium channel subunit beta-2 (Rattus norvegicus) (P62483 whole entry, looked up): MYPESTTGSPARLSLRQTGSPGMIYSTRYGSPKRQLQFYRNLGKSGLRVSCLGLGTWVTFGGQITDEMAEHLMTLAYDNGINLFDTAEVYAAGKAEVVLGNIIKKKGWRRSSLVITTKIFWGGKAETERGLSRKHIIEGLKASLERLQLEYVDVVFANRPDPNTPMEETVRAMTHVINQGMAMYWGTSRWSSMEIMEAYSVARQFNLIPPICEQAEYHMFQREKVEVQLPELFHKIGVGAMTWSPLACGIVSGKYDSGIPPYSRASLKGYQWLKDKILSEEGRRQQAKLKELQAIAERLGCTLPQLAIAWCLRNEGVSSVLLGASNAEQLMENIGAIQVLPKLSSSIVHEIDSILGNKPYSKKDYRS

[6] = biological target: Voltage-gated potassium channel subunit beta-2 (Rattus norvegicus) (UniProt P62483); assay: KvBeta positive modulators, primary screen, biochemical, NADPH fluorescence (AID 623;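 active = NADPH fluorescence slope more negative than the mean of all samples by about 3 SD, 99.7% confidence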;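 also: fluorescence intensity change per second fitted from 20 to 320 s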); conditions: Recombinant KvBeta, NADPH fluorescence decrease slope, 10 min; at 10 µM; stronger effect = lower value
[7] = biological target: Alpha-2C adrenergic receptor (Homo sapiens) (UniProt P18825); assay: modulators of alpha2C/GIRK thallium flux, primary screen, cell-based, HEK293 alpha2C/GIRK1/2 (AID 624;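 active = fluorescence slope after compound addition differing from the mean of all screened samples at 99.7% confidence, in either direction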;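 also: slope of fluorescence ratio to pre-addition baseline per second over 15 to 24 s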); conditions: thallium flux BTC fluorescence, at 10 µM, actives lie on both sides
Sequence of Alpha-2C adrenergic receptor (Homo sapiens) (P18825 whole entry, looked up): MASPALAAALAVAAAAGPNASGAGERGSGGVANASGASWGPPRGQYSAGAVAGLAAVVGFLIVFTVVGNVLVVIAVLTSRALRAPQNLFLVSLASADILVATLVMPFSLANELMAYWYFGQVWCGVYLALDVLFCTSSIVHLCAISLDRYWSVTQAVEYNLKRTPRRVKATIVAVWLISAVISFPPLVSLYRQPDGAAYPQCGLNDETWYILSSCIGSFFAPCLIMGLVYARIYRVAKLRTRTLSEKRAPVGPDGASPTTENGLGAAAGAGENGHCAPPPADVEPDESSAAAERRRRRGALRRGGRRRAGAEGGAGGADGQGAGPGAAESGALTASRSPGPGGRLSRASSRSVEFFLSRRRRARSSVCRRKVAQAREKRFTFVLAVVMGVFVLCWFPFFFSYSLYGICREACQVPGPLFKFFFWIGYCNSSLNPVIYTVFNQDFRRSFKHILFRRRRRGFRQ

[8] = inhibitors of larval lipid processing in zebrafish, primary screen, whole organism, PED6 fluorescence, gall bladder and intestine (AID 686;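 active = a full or partial loss of lipid-probe fluorescence in the fish gall bladder, intestine or both, judged by eye; inactive = no fluorescence loss, or compound toxic to the fish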;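 also: larvae 5 to 7 days old with five fish per well; signal comes from phospholipase A2 cleavage of quenched PED6 carried via bile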); conditions: Zebrafish larvae PED6 lipid processing, fluorescence scoring; screened at 20 µM (by protocol)
Procedure, shortened: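 Incubation: overnight exposure of larvae to compound plus PED6 / Test system: live zebrafish larvae aged 5-7 days, whole organism / Amount: 5 larvae per well / Read-out basis: visual per-well fluorescence inhibition score / Signal: visual fluorescence microscopy scoring of gall bladder, gut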

[9] = inhibitors of Chlamydomonas gravitaxis, primary screen, whole organism, Chlamydomonas reinhardtii, WT vs cilia-less mutant, absorbance, 96-well (AID 463189;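 active = inhibition at or above 50% relative to wild type and mutant plate controls; inactive = inhibition below 50%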;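 also: 0% = wild type cc124 cells in DMSO and 100% = ciliumless bld1 mutant cells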); conditions: OD600 absorbance, 2 days, at 10 µM, stronger effect = higher value
[10] = measured here: cell density z-score
[11] = measured here: nuclear c-Myc green intensity z-score
[12] = measured here: nuclear pErk red intensity z-score, stronger effect = higher value

SMILES | cell count [1] | inhibition [1] | inhibition [2] | nuclei count [2] [%] | z-score [3, 10] | z-score [3, 11] | z-score [3, 12] | inhibition [4] | fluorescence slope [5] | NADPH fluorescence slope [6] | slope [7] | outcome [8] | inhibition [9]
CCOc1cc(CN2CCOCC2)cc(C(C)=O)c1 | 617 | -3.9% (inactive) | -113% (inactive) | 110 | 1.86 | 1.2 | -0.466 | 15.1% (inactive) | -0.573 (inactive) | -1.5e-05 (inactive) | 0.00527 (inactive) | inactive | 38.5% (inactive)
Cc1c(/C(O)=C2\C(=O)C(=O)N(CCCN(C)C)C2c2ccccc2)cnn1-c1ccccc1 (stereo not given) | 528 | 1.1% (inactive) | -134% (inactive) | 139 | -0.232 | 0.596 | 1.69 | 1.6e-07% (inactive) | -0.579 (inactive) | -2.7e-05 (inactive) | 0.00616 (inactive) | inactive | -16.4% (inactive)
c1ccc(C2=Nn3c(nnc3-c3ccccn3)SC2)cc1 | 589 | -10.9% (inactive) | -79.3% (inactive) | 170 | -0.434 | 1.46 | 1.25 | -9.66% (inactive) | -0.412 (inactive) | -0.000132 (inactive) | 0.00684 (inactive) | inactive | -6.13% (inactive)
CC(=O)c1cc2c(=O)c3ccccc3oc2nc1C | 564 | -7.4% (inactive) | 19.7% (inactive) | 151 | 0.231 | 1.31 | -0.249 | 26.5% (inactive) | -0.525 (inactive) | -4.9e-05 (inactive) | 0.00444 (inactive) | inactive | 46.5% (inactive)
O=C(CN1C(=O)c2ccccc2C1=O)NCc1ccccn1 | 400 | -5.8% (inactive) | -67.3% (inactive) | 171 | 0.0865 | -1.72 | 1.07 | 5.42% (inactive) | -0.417 (inactive) | -0.000121 (inactive) | 0.00507 (inactive) | inactive | 26% (inactive)
CN1C(=O)C2(N=c3ccccc3=N2)c2ccccc21 | 527 | -4.5% (inactive) | -152% (inactive) | 209 | -0.677 | 0.303 | 0.421 | 7.73% (inactive) | -0.482 (inactive) | -4.4e-05 (inactive) | 0.00491 (inactive) | inactive | 9.55% (inactive)
CCNC(=O)Nn1c(C)nnc1C | 604 | 5% (inactive) | 15.6% (inactive) | 129 | -0.49 | 0.191 | -0.43 | -8.27% (inactive) | -0.469 (inactive) | -0.000298 (inactive) | 0.00578 (inactive) | inactive | 7.13% (inactive)
CCN1CCCC1Cn1cnc2c([nH]c3ccc(C)cc32)c1=O (stereo not given) | 319 | -6.8% (inactive) | 13.2% (inactive) | 160 | -0.0977 | 0.977 | 0.149 | 9.42% (inactive) | -0.357 (inactive) | -0.000123 (inactive) | 0.00693 (inactive) | inactive | 128% (active)
CCOC(=O)c1sc2c(c1C)c(=O)c(C(=O)OCC)cn2CC | 584 | -4.2% (inactive) | -79% (inactive) | 156 | -0.851 | -0.225 | 0.403 | 7.01% (inactive) | -0.376 (inactive) | 4.1e-06 (inactive) | 0.00559 (inactive) | inactive | -0.239% (inactive)
COc1ccc(Cn2c(=O)c3c(nc(NCCO)n3C)n(C)c2=O)cc1 | 336 | -3.5% (inactive) | -129% (inactive) | 131 | -0.216 | 1.13 | 0.242 | -0.624% (inactive) | -0.369 (inactive) | 3.5e-05 (inactive) | 0.00827 (inactive) | inactive | -14.7% (inactive)
